Bioassay records: PubChem, several laboratories
The full list was thinned out, with hits kept by preference.
MMP13 inh = human MMP13 inhibitors, primary screen, biochemical, FRET peptide cleavage; MMP-13 fTHP FRET cleavage, Mca fluorescence; 65,000 tested, 0.07% active; inhibition, % at 4 µM; AID 570, 2006; Collagenase 3 (Homo sapiens), P45452;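 active = inhibition above the mean of compound-free control plate wells plus 3 SD, cut at about 14% in these data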;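 note: 0% = DMSO wells and 100% = wells with reference MMP-13 inhibitor after basal subtraction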
Ec RNAP inh = E. coli RNAP inhibitors, biochemical. DNA-directed RNA polymerase subunit beta (Escherichia coli (strain K12)), P0A8V2. E. coli RNA polymerase, fluorescence transcription assay. 62,000 tested, 0.2% active. inhibition, %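 (tested at 10 µM)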; in the data active = inhibition above about 20%;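 note: 0% = enzyme without compound and 100% = no enzyme blank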
HePTP inh = inhibitors of human HePTP phosphatase, primary screen, biochemical, absorbance, leukemia target; inhibition, % at 20 µM; 110,000 tested, 0.64% active; Tyrosine-protein phosphatase non-receptor type 7 (Homo sapiens), P35236; recombinant HePTP phosphatase activity, OD absorbance; AID 521, 2006; in the data active = inhibition above about 50%;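 note: plate controls were vehicle for no effect and reference inhibitor for full effect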
Ecoli tolC = growth inhibitors of E. coli tolC mutant, primary screen, strain BW25113 ΔtolC::kan, 384-well | 65,000 tested, 2.2% active | growth inhibition, % at 10 µM (by protocol) | AID 573, 2007 | OD615;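 active = growth inhibition at or above a cutoff equal to the mean over every tested compound plus 3 SD, cut at about 60% in these data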;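 note: growth measured after 20 h incubation at 37 °C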
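Doses: one dose of 10 µM final / Material: E. coli BW25113 ΔtolC::kan, tolC deletion mutant strain / Buffer or medium: LB with kanamycin 50 µg/mL / Evaluation: percent growth inhibition / Detection: optical density read at 615 nm / Incubation: 37 °C, 20 h exposure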
AP complement = alternative complement pathway inhibitors, primary screen, biochemical, ELISA, human serum, orthogonally pooled compounds. LPS-coated ELISA, C3 deposition; tested in compound mixtures. inhibition, % at 5 µM. 62,000 tested, 0.08% active;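 active = inhibition above 30% in each of the two pooled mixtures holding the compound, so the lower value exceeds 30%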;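 note: 0% = serum in Mg-EGTA without compound and 100% = EDTA serum blank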
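Assay system: Human serum alternative complement pathway, C3 deposition on LPS-coated wells | Incubation: 1 h serum-compound exposure at 37 °C | Doses: 5 µM per compound in ten-compound mixtures | Read-out: Percent inhibition | Technique: ELISA with HRP anti-human C3 antibody, TMB substrate, absorbance 450 nm | Replication: Two pool placements per compound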
Ecoli WT expand = growth inhibitors of wild-type E. coli, primary screen, strain BW25113, expanded library, OD600; OD600 absorbance; growth inhibition, % at 100 µM; 98,000 tested, 0.15% active;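 active = growth inhibition above about 50% at one test dose, limit read from the data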;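 note: growth measured after 20 h incubation at 37 °C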
Numbers without * were called inactive; . = not tested or not shown; ! = repeats disagree.

SMILES | MMP13 inh | Ec RNAP inh | HePTP inh | Ecoli tolC | AP complement | Ecoli WT expand
Cc1cc(/C=C2/SC(=S)NC2=O)c(C)n1-c1ccc(F)cc1 | . | . | -12 | . | . | .
CCOc1ccc(C2OC3(C(=O)c4ccccc4C3=O)C3C(=O)N(c4ccc(Cl)cc4)C(=O)C23)cc1 (stereo unspecified) | . | . | -1 | . | . | .
O=C(NC1CCCCC1)c1nc2c(nnn2Cc2ccccc2Cl)c(=O)[nH]1 | 0 | 5 | 8 | 76* | 1 | 10
O=C1CC(c2ccc3c(c2)OCO3)c2cc(Br)c3ccccc3c2N1 (stereo unspecified) | . | . | 7 | . | . | .
NC(=O)c1cc(N2C(=O)C=CC2=O)ccc1Cl | . | . | . | . | . | 6
O=C1CN=C(Nc2nc3ccccc3o2)N1 | . | . | 2 | . | . | .
C(=NN1CCN(c2ccccn2)CC1)c1cccc2ccccc12 | . | . | 7 | . | . | .
Cc1cc(C)n(-c2cc(Nc3ccccc3)nc(C)n2)n1 | . | . | 4 | . | . | .
Cc1c(-c2ccc(Cl)cc2Cl)nc2ccccc2c1C(=O)NCc1ccc2c(c1)OCO2 | . | . | 103* | . | . | .
CCn1cc(C(=O)OCC(=O)OC2CC(C)CCC2C(C)C)c(=O)c2ccc(C)nc21 (stereo unspecified) | 3 | 9 | 8 | 84* | 4 | 10
CCOc1cccc(C(=O)Nc2nc(-c3ccc(F)cc3F)cs2)c1 | . | . | -6 | . | . | .
COC(=O)c1ccsc1NC(=O)CN1CCN(c2ccc(F)cc2)CC1 | 4 | 4 | 3 | 70* | 7 | -14
CCOc1ccc(-c2cc(C)n3nc(C(=O)Nc4ccc(C(C)=O)cc4)cc3n2)cc1 | . | . | 94* | . | . | .
COc1ccccc1C(=O)Nc1nnc(-c2ccc3c(c2)CCCC3)o1 | 1 | 7 | 2 | 98* | 14 | -10
CCC(C)C(=O)N1c2ccccc2C(N(C(=O)COc2ccccc2)c2ccccc2)CC1C (stereo unspecified) | . | . | -3 | . | . | .
CCCN1C(=O)/C(=C2\SC(=S)N(CCC(=O)O)C2=O)c2ccccc21 | . | . | 1 | . | . | .
O=C(/C=C/c1ccc(F)cc1)Nc1ccc(F)cc1 | . | . | 0 | . | . | .
COC(=O)c1c(-c2cccc3ccccc23)csc1N | . | . | -6 | . | . | .
O=C(/C=C/c1ccc(Cl)cc1Cl)Nc1nn[nH]n1 | . | . | 87* | . | . | .
COc1cccc(C(=O)Nc2nnc(-c3cccs3)o2)c1 | 1 | 6 | 3 | 69* | 24 | 80*
CCn1cc(C(=O)NN)c(=O)c2cc(F)c(N3CCCCC3)cc21 | . | . | -7 | . | . | .
CC(C)(C)n1nnnc1C(c1cccs1)N1CCCc2ccccc21 (stereo unspecified) | 2 | 2 | -5 | 82* | -6 | -3
C=CCSc1nc2c(c(=N)n1CC=C)C1CCCC1S2 (stereo unspecified) | 4 | 8 | -6 | 96* | 1 | 6
Clc1cccc(NCc2nnc(SCc3ccccc3Cl)o2)c1 | . | . | . | . | . | -8
Cc1ccc(/C=C2\C(=O)NC(=S)N(c3ccc(Br)cc3C)C2=O)o1 | . | . | 87* | . | . | .
SMILES | MMP13 inh | Ec RNAP inh | HePTP inh | Ecoli tolC | AP complement | Ecoli WT expand
Cc1c(C(=O)NN(c2ccccc2)c2ccccc2)cccc1[N+](=O)[O-] | . | . | -5 | . | . | .
c1ccc(-c2nnc(-c3ccccn3)nn2)nc1 | -1 | 25* | 1 | -11 | 7 | .
S=C(S)N(CCN(Cc1cccs1)C(=S)S)Cc1cccs1 | . | . | 67* | . | . | .
COc1ccc(C(=O)NC(=S)Nc2cc([N+](=O)[O-])cc(Cl)c2O)cc1 | . | . | 8 | . | . | .
CC(NS(=O)(=O)c1ccc(F)cc1)C(c1cccs1)N1CCN(C)CC1 (stereo unspecified) | 4 | 21* | 4 | -13 | -9 | .
COc1ccc(OC)c(S(=O)(=O)N2CCN(c3c(C)cccc3C)CC2)c1 | 6 | 11 | 8 | 65* | 13 | -8
COc1cccc(-c2nnc(NC(=O)c3ccc(S(=O)(=O)N4CCOCC4)cc3)o2)c1 | 1 | -5 | 13 | 94* | 2 | -4
CCCn1c(N2CCC(Cc3ccccc3)CC2)nc2c1c(=O)[nH]c(=O)n2C | 1 | . | 12 | 53 | 6 | -2
